Reference: ChEMBL document CHEMBL4715682, “Potent trifluoromethoxy, trifluoromethylsulfonyl, trifluoromethylthio and pentafluorosulfanyl containing (1,3,4-oxadiazol-2-yl)benzamides against drug-resistant Gram-positive bacteria” (RSC Med Chem, 2020)
≈ marks a conversion by molar mass, not a printed value. Calls of active or inactive are those of the source. The rule behind the calls is not given here.

Experiments:
Caco-2 = test: Cytotoxicity against human Caco2 cells assessed as reduction in cell viability at 128 ug/ml incubated for 2 hrs by MTS assay; format: cell-based; settings: caco-2, 2 h, dose 128 µg/ml
Staphylococcus aureus [1] = test: Bacteriostatic activity against methicillin-resistant Staphylococcus aureus ATCC 33592 assessed as reduction in bacterial growth incubated for 18 hrs by CLSI method; format: functional
Staphylococcus aureus [2] = test: Antibacterial activity against methicillin-resistant Staphylococcus aureus NRS387 assessed as inhibition of visible bacterial growth incubated for 18 to 20 hrs by CLSI method; format: functional; settings: time 18-20 hrs
In short: (§1)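 CLSI broth microdilution. Strains grown aerobically overnight on tryptic soy agar at 37 °C, adjusted to 0.5 McFarland and diluted in cation-adjusted Mueller–Hinton broth to about 5×10^5 CFU/mL. Compounds and control drugs serially diluted across the plate. Incubated aerobically at 37 °C for 18-20 h. MIC is the lowest concentration with no visible growth.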

Staphylococcus aureus [3] = test: Antibacterial activity against methicillin-resistant Staphylococcus aureus NRS382 assessed as inhibition of visible bacterial growth incubated for 18 to 20 hrs by CLSI method; format: functional; settings: time 18-20 hrs; in short: as §1
Staphylococcus aureus [4] = test: Antibacterial activity against methicillin-resistant Staphylococcus aureus NRS484 assessed as inhibition of visible bacterial growth incubated for 18 to 20 hrs by CLSI method; format: functional; settings: time 18-20 hrs; in short: as §1
Enterococcus faecalis [5] = test: Antibacterial activity against vancomycin- resistant Enterococcus faecalis ATCC 700221 assessed as inhibition of visible bacterial growth incubated for 18 to 20 hrs by CLSI method; format: functional; settings: time 18-20 hrs; in short: as §1
Streptococcus pneumoniae [6] = test: Antibacterial activity against […] Streptococcus pneumoniae ATCC 700677 assessed as inhibition of visible bacterial growth incubated for 18 to 20 hrs by CLSI method; format: functional; settings: time 18-20 hrs; in short: as §1
Staphylococcus aureus [7] = test: Antibacterial activity against methicillin-resistant Staphylococcus aureus NRS384 assessed as inhibition of visible bacterial growth incubated for 18 to 20 hrs by CLSI method; format: functional; settings: time 18-20 hrs; in short: as §1
Staphylococcus aureus [8] = test: Antibacterial activity against methicillin-resistant Staphylococcus aureus NRS383 assessed as inhibition of visible bacterial growth incubated for 18 to 20 hrs by CLSI method; format: functional; settings: time 18-20 hrs; in short: as §1
Staphylococcus aureus [9] = test: Synergistic antibacterial activity against methicillin-resistant Staphylococcus aureus ATCC 33592 assessed as fractional inhibitory concentration index in presence of Vancomycin; format: functional
Staphylococcus aureus [10] = test: Antibacterial activity against methicillin-sensitive Staphylococcus aureus NRS 107 assessed as inhibition of visible bacterial growth incubated for 18 to 20 hrs by CLSI method; format: functional; settings: time 18-20 hrs; in short: as §1
Acinetobacter baumannii = test: Antibacterial activity against Acinetobacter baumannii ATCC 19606 RW4 assessed as inhibition of visible bacterial growth at 16 ug/ml incubated for 18 to 20 hrs by CLSI method; format: functional, organism-based; settings: ATCC 19606 = CIP 70.34 = JCM 6841 RW4, dose 16.0 µg/ml, time 18-20 hrs; in short: as §1
[11] = system: Staphylococcus epidermidis; test: Antibacterial activity against Staphylococcus epidermidis NRS101 assessed as inhibition of visible bacterial growth incubated for 18 to 20 hrs by CLSI method; format: functional; settings: time 18-20 hrs
In short: (§2)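 Broth microdilution per CLSI. Strains grown aerobically overnight on TSA at 37 °C, suspended to 0.5 McFarland, diluted in CAMHB to about 5×10^5 CFU/mL. Agents serially diluted across plate; aerobic incubation 37 °C for 18-20 h. MIC = lowest concentration completely preventing visible growth.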

Staphylococcus aureus [12] = test: Antibacterial activity against methicillin-sensitive Staphylococcus aureus ATCC 6538 assessed as inhibition of visible bacterial growth incubated for 18 to 20 hrs by CLSI method; format: functional; settings: time 18-20 hrs; in short: as §1
Staphylococcus aureus [13] = test: Synergistic antibacterial activity against methicillin-resistant Staphylococcus aureus ATCC 33592 assessed as fractional inhibitory concentration index in presence of linezolid by checkerboard assay; format: functional
Streptococcus pneumoniae [14] = test: Antibacterial activity against cephalosporin-resistant Streptococcus pneumoniae ATCC 51916 assessed as inhibition of visible bacterial growth incubated for 18 to 20 hrs by CLSI method; format: functional; settings: time 18-20 hrs; in short: as §1
Staphylococcus aureus [15] = test: Antibacterial activity against vancomycin-resistant Staphylococcus aureus 12 assessed as inhibition of visible bacterial growth incubated for 18 to 20 hrs by CLSI method; format: functional; settings: time 18-20 hrs; in short: as §1
Staphylococcus aureus [16] = test: Antibacterial activity against methicillin-resistant Staphylococcus aureus NRS483 assessed as inhibition of visible bacterial growth incubated for 18 to 20 hrs by CLSI method; format: functional; settings: time 18-20 hrs; in short: as §1
Staphylococcus aureus [17] = test: Synergistic antibacterial activity against methicillin-resistant Staphylococcus aureus ATCC 33592 assessed as fractional inhibitory concentration index in presence of methicillin by checkerboard assay; format: functional
Listeria monocytogenes = test: Antibacterial activity against Listeria monocytogenes ATCC 19111 assessed as inhibition of visible bacterial growth incubated for 18 to 20 hrs by CLSI method; format: functional; settings: time 18-20 hrs; in short: as §2
Staphylococcus aureus [18] = test: Synergistic antibacterial activity against methicillin-resistant Staphylococcus aureus ATCC 33592 assessed as fractional inhibitory concentration index in presence of daptomycin by checkerboard assay; format: functional
[19] = Hemolytic activity in human RBC at 128 ug/ml incubated for 60 mins relative to control; format: ADME, cell-based, Erythrocyte; settings: red blood cells (erythrocytes), dose 128 µg/ml, read-out: Activity
In short: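 Single-donor human erythrocytes as a 5% v/v suspension in PBS. Compounds serially diluted in PBS, in triplicate, and incubated with RBCs at 37 °C for 60 min. PBS served as the negative control and Triton-X as the positive control. Samples spun at 4,000 rpm for 5 min and supernatant absorbance read at 540 nm. Percent hemolysis = 100×(sample−negative)/(positive−negative).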

Enterococcus faecalis [20] = test: Antibacterial activity against vancomycin- resistant Enterococcus faecalis ATCC 51299 assessed as inhibition of visible bacterial growth incubated for 18 to 20 hrs by CLSI method; format: functional; settings: time 18-20 hrs; in short: as §1
Escherichia coli = test: Antibacterial activity against Escherichia coli ATCC 25404 assessed as inhibition of visible bacterial growth at 16 ug/ml incubated for 18 to 20 hrs by CLSI method; format: functional, organism-based; settings: B ATCC 25404, dose 16.0 µg/ml, time 18-20 hrs; in short: as §1
Staphylococcus aureus [21] = test: Antibacterial activity against vancomycin-resistant Staphylococcus aureus 10 assessed as inhibition of visible bacterial growth incubated for 18 to 20 hrs by CLSI method; format: functional; settings: time 18-20 hrs; in short: as §1
Pseudomonas aeruginosa = test: Antibacterial activity against Pseudomonas aeruginosa ATCC 27853 assessed as inhibition of visible bacterial growth at 16 ug/ml incubated for 18 to 20 hrs by CLSI method; format: functional, organism-based; settings: dose 16.0 µg/ml, time 18-20 hrs; in short: as §1
Staphylococcus aureus [22] = test: Antibacterial activity against methicillin-resistant Staphylococcus aureus NRS 119 assessed as inhibition of visible bacterial growth incubated for 18 to 20 hrs by CLSI method; format: functional; settings: time 18-20 hrs; in short: as §1
Staphylococcus aureus [23] = test: Antibacterial activity against methicillin-resistant Staphylococcus aureus NRS123 assessed as inhibition of visible bacterial growth incubated for 18 to 20 hrs by CLSI method; format: functional; settings: time 18-20 hrs; in short: as §1
J774 = test: Cytotoxicity against mouse J774 cells assessed as reduction in cell viability at 32 ug/ml incubated for 24 hrs by MTS assay; format: cell-based; settings: j774, 24 h, dose 32 µg/ml
Staphylococcus aureus [24] = test: Antibacterial activity against methicillin-resistant Staphylococcus aureus NRS386 assessed as inhibition of visible bacterial growth incubated for 18 to 20 hrs by CLSI method; format: functional; settings: time 18-20 hrs; in short: as §1
Staphylococcus aureus [25] = test: Antibacterial activity against Staphylococcus aureus ATCC 25923 assessed as inhibition of visible bacterial growth incubated for 18 to 20 hrs by CLSI method; format: functional; settings: time 18-20 hrs; in short: as §1
Staphylococcus aureus [26] = test: Antibacterial activity against methicillin-resistant Staphylococcus aureus NRS385 assessed as inhibition of visible bacterial growth incubated for 18 to 20 hrs by CLSI method; format: functional; settings: time 18-20 hrs; in short: as §1
Staphylococcus aureus [27] = test: Antibacterial activity against methicillin-resistant Staphylococcus aureus ATCC 33592 assessed as reduction in bacterial count at 3 x MIC incubated upto 24 hrs by time kill analysis; format: functional; settings: time hrs <=24
In short: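 Time-kill assay. […] Samples taken at 0, 2, 4, 8, 12 and 24 h, serially diluted in PBS and plated on tryptic soy agar. Viable CFU/mL counted after 18-20 h at 37 °C.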

Staphylococcus aureus [28] = test: Antibacterial activity against methicillin-resistant Staphylococcus aureus ATCC 33592 assessed as inhibition of visible bacterial growth incubated for 18 to 20 hrs by CLSI method; format: functional; settings: time 18-20 hrs; in short: as §1

With `O=C(Nc1nnc(-c2cccs2)o1)c1ccc(OC(F)(F)F)cc1` the Activity (Caco-2) was “Non-Toxic”, the MBC (Staphylococcus aureus [1]) was greater than 128 µg/mL and the MIC (Staphylococcus aureus [2]) was 2 µg/mL (≈ 5.63 µM). The MIC (Staphylococcus aureus [3]) was 1 µg/mL (≈ 2.81 µM), the MIC (Staphylococcus aureus [4]) was 0.5 µg/mL (≈ 1.41 µM) and the MIC (Enterococcus faecalis [5]) was 4 µg/mL (≈ 11.3 µM). It also gave an MIC (Streptococcus pneumoniae [6]) of 1 µg/mL (≈ 2.81 µM), an MIC (Staphylococcus aureus [7]) of 0.5 µg/mL (≈ 1.41 µM) and an MIC (Staphylococcus aureus [8]) of 2 µg/mL (≈ 5.63 µM). For the same compound, the “fractional inhibitory concentration index (FICI)” value (Staphylococcus aureus [9]) was 1.06, the MIC (Staphylococcus aureus [10]) was 1 µg/mL (≈ 2.81 µM) and the inhibition (Acinetobacter baumannii) was “inactive”. The MIC [11] was 0.5 µg/mL (≈ 1.41 µM), the MIC (Staphylococcus aureus [12]) was 1 µg/mL (≈ 2.81 µM) and the “fractional inhibitory concentration index (FICI)” value (Staphylococcus aureus [13]) was 1.25. It also gave an MIC (Streptococcus pneumoniae [14]) of 2 µg/mL (≈ 5.63 µM), an MIC (Staphylococcus aureus [15]) of 1 µg/mL (≈ 2.81 µM) and an MIC (Staphylococcus aureus [16]) of 1 µg/mL (≈ 2.81 µM). The “fractional inhibitory concentration index (FICI)” value (Staphylococcus aureus [17]) was 0.63, the MIC (Listeria monocytogenes) was 2 µg/mL (≈ 5.63 µM) and the “fractional inhibitory concentration index (FICI)” value (Staphylococcus aureus [18]) was 0.5. The hemolysis at 1 h, 128 ug/ml [19] was 20%, the MIC (Enterococcus faecalis [20]) was 8 µg/mL (≈ 22.5 µM) and the inhibition (Escherichia coli) was “inactive”. The MIC (Staphylococcus aureus [21]) was 1 µg/mL (≈ 2.81 µM), the inhibition (Pseudomonas aeruginosa) was “inactive” and the MIC (Staphylococcus aureus [22]) was 1 µg/mL (≈ 2.81 µM). For the same compound, the MIC (Staphylococcus aureus [23]) was 1 µg/mL (≈ 2.81 µM), the Activity (J774) was “Non-Toxic” and the MIC (Staphylococcus aureus [24]) was 1 µg/mL (≈ 2.81 µM). It also gave an MIC (Staphylococcus aureus [25]) of 1 µg/mL (≈ 2.81 µM), an MIC (Staphylococcus aureus [26]) of 2 µg/mL (≈ 5.63 µM) and an Activity (Staphylococcus aureus [27]) of 0.69 log10CFU/ml. It also gave an MIC (Staphylococcus aureus [28]) of 1 µg/mL (≈ 2.81 µM).
